Measurements: ChEMBL document CHEMBL1125444 (J Med Chem, 1992)
pKi: −log10 of the molar value.

Legend:
[1] = target: 5-hydroxytryptamine receptor 4 (Rattus norvegicus) (UniProt Q62758); experiment: Relaxation of carbachol induced contractions of rat tunica muscularis mucosae
How it was run: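 Rat esophagus tunica muscularis mucosae strips, equilibrated 30 min, then contracted isometrically with carbachol (3 μM) to a stable tonic plateau within 20 min. Test agent added cumulatively to relax the strip. Buffer held corticosterone acetate (30 μM), fluoxetine (1 μM) and pargyline (10 μM).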

D(2) dopamine receptor = D(2) dopamine receptor (Rattus norvegicus, UniProt P61169); experiment: The ability to inhibit [3H]domperidone binding to dopamine receptor D2 in rat striata
[2] = target: T1, Alpha-1A adrenergic receptor (Rattus norvegicus, UniProt P43140); experiment: The ability to inhibit [3H]prazosin binding to Alpha-1 adrenergic receptor in rat whole brain
T1 sequence (P43140 whole entry): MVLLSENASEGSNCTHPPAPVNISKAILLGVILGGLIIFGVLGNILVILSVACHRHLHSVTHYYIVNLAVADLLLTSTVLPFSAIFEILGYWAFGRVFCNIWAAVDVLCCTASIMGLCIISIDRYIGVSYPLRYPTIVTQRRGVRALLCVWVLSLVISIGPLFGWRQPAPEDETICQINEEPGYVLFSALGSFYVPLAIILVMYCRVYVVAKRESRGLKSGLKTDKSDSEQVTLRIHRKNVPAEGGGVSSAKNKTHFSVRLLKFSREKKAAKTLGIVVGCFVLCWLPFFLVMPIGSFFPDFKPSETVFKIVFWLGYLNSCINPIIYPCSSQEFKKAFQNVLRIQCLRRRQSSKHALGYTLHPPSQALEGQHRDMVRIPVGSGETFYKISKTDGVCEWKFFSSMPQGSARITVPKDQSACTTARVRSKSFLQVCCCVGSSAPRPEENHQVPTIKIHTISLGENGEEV

[3] = %E relative to serotonin is 100%; format: functional
[4] = target: T2, Adrenergic receptor alpha-2 (Rattus norvegicus, UniProt P22086+P19328+P22909); experiment: The ability to inhibit [3H]rauwolscine binding to alpha-2 adrenergic receptor in rat cortex
T2 sequence (P22086 whole entry): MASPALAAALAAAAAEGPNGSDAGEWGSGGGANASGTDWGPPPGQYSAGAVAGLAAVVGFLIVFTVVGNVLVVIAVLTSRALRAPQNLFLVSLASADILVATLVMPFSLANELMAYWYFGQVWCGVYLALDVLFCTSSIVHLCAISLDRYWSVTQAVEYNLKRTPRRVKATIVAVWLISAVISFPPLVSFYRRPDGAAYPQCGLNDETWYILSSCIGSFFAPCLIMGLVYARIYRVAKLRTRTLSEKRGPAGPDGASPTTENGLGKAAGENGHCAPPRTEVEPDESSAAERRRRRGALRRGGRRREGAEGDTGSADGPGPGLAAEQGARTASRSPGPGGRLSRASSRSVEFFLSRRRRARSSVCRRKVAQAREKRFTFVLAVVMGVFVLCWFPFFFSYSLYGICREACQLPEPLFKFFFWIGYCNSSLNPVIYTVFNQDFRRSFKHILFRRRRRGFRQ
T2 sequence (P19328 whole entry): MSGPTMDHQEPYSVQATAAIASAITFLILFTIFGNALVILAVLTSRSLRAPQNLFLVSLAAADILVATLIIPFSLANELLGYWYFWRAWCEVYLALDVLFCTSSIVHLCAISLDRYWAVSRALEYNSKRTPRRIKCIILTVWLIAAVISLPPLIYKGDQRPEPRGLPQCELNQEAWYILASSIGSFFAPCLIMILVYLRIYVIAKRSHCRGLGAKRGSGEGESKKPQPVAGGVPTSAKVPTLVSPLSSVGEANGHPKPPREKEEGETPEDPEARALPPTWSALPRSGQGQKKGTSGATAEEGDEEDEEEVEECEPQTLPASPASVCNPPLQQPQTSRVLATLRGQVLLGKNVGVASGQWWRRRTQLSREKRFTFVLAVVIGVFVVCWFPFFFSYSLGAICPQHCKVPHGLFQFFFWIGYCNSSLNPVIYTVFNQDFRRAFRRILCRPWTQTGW
T2 sequence (P22909 whole entry): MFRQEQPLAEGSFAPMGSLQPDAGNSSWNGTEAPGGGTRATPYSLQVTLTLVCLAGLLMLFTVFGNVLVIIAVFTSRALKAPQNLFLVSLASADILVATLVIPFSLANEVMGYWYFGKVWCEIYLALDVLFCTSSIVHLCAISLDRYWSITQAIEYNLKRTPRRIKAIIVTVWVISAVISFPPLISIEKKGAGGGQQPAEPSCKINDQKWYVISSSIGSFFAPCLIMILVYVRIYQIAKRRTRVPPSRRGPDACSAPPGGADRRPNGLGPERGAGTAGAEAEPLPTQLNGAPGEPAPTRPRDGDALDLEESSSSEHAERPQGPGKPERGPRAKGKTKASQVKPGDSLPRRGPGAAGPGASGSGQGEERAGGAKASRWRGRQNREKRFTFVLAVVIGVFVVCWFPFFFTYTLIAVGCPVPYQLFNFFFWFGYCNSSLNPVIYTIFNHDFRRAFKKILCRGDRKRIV

Adrenergic receptor beta = Adrenergic receptor beta (Rattus norvegicus, UniProt P18090+P10608+P26255); experiment: The ability to inhibit [3H]dihydroalprenolol prenolol binding to Beta adrenergic receptor in rat whole brain
D(1A) dopamine receptor = D(1A) dopamine receptor (Rattus norvegicus, UniProt P18901); experiment: The ability to inhibit [3H]-SCH- 23390 binding to Dopamine receptor D1 in rat striata
[5] = target: T3, Serotonin 3 (5-HT3) receptor (Rattus norvegicus, UniProt P35563+Q9JJ16); experiment: Inhibition of [3H]GR-65630 binding to 5-hydroxytryptamine 3 receptor; format: protein-complex assay
T3 sequence (P35563 whole entry): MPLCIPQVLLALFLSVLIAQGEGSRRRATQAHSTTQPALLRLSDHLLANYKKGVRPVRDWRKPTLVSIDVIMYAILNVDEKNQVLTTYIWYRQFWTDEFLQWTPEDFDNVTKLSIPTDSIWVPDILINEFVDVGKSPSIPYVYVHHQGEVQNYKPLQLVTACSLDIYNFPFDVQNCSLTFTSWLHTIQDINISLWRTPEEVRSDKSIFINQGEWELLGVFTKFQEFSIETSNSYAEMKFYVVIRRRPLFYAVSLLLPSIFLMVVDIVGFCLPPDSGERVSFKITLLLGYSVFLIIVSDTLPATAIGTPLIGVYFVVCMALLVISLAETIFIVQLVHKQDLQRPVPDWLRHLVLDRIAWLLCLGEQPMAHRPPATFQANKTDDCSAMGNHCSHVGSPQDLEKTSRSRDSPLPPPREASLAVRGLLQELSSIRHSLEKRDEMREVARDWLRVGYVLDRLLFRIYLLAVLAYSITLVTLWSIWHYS
T3 sequence (Q9JJ16 whole entry): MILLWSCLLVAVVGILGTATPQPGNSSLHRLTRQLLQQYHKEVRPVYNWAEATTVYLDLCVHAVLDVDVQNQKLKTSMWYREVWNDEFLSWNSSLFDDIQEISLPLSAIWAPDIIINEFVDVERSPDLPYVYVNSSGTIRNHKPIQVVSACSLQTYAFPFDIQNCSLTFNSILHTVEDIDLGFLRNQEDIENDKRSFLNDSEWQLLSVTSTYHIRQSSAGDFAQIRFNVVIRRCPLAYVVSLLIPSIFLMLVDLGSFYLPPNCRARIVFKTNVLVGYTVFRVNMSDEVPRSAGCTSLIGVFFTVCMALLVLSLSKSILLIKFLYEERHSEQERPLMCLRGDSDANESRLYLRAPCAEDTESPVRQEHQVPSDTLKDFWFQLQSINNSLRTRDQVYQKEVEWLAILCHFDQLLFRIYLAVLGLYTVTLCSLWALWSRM

[6] = target: Serotonin 2 (5-HT2) receptor (Rattus norvegicus, UniProt P30994+P08909+P14842); experiment: The ability to inhibit [3H]ketanserin binding to 5-hydroxytryptamine 2 receptor in rat whole brain
[7] = target: Serotonin 1 (5-HT1) receptor (Rattus norvegicus, UniProt P28564+P30940+P19327+P28565); experiment: The ability to inhibit [3H]5-HT binding to 5-hydroxytryptamine 1 receptor in rat cortex
[8] = target: T3, Serotonin 3 (5-HT3) receptor; experiment: The ability to inhibit [3H]GR-65630 binding to 5-hydroxytryptamine 3 receptor in rat brain cortices; format: tissue-based
How it was run: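 Membranes from male rat brain cortices incubated with [3H]GR65630 (0.2 nM) as radioligand.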

Sequence of D(2) dopamine receptor (P61169 whole entry): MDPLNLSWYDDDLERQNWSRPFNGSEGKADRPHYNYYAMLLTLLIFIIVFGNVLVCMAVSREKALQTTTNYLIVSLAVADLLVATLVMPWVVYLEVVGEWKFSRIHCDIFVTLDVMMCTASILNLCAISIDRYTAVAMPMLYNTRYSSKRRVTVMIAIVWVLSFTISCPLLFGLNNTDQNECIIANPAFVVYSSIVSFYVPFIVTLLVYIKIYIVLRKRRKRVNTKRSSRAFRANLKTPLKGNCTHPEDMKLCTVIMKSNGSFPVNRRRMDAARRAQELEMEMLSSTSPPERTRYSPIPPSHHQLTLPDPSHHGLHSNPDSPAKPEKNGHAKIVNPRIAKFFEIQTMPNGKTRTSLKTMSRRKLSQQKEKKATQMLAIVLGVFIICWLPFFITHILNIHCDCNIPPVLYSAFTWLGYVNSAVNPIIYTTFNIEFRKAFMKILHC
Sequence of D(1A) dopamine receptor (P18901 whole entry): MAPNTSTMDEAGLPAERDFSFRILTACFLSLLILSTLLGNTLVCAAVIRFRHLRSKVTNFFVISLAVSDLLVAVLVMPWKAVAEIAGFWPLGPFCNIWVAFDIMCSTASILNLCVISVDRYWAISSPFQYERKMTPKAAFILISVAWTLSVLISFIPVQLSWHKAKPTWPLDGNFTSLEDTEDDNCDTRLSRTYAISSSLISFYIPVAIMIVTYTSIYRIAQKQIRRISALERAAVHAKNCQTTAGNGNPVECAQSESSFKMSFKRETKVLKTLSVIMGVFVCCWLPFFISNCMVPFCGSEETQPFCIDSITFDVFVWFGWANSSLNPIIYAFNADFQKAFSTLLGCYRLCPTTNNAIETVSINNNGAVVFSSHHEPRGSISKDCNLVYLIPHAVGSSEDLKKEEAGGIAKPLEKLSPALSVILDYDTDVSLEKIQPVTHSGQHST
Sequence of 5-hydroxytryptamine receptor 4 (Rattus norvegicus) (Q62758 whole entry): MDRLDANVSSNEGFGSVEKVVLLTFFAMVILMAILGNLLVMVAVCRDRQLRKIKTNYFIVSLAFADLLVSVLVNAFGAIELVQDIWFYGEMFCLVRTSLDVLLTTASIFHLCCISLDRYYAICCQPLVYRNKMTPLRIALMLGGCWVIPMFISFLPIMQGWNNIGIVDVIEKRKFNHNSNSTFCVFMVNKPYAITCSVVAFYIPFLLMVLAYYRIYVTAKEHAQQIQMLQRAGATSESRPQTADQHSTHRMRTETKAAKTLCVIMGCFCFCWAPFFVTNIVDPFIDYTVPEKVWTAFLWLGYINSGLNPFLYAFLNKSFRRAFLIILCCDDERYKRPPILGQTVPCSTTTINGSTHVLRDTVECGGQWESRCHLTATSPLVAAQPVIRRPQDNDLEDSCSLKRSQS

## COc1cc(N)c(Cl)cc1C(=O)NC1CCN2CCCC12 (stereo in doubt; 1J) [listing 1 of 2 here]
[1]
  ED50: 3450 nM

## COc1cc(N)c(Cl)cc1C(=O)NC1CCN2CCCC12 (stereo in doubt; 1F) [listing 1 of 2 here]
[1]
  ED50: 187 nM

## COc1cc(N)c(Cl)cc1C(=O)NC1CCN2CCCC1C2 (centres undefined) [RENZAPRIDE]
D(2) dopamine receptor
  pKi: < 5.00
[2]
  pKi: < 5.00
[3]
  E: 98%
[4]
  Ki: > 10000 nM
Adrenergic receptor beta
  Ki: > 10000 nM
[1]
  ED50: 44 nM
D(1A) dopamine receptor
  pKi: < 5.00

## COc1cc(N)c(Cl)cc1C(=O)NC1CCN2CCCC12 (stereo in doubt; 1F) [listing 2 of 2 here]
[5]
  pKi: 7.85

## CCOc1cc(N)c(Cl)cc1C(=O)NC1CCN2CCCC12 (stereo in doubt; 1G) [listing 1 of 2 here]
[5]
  pKi: 8.10

## COc1cc(N)c(Cl)cc1C(=O)N[C@H]1CN2CCC1CC2 [(R)ZACOPRIDE]
[6]
  Ki: 415 nM
[5]
  pKi: 8.10
D(2) dopamine receptor
  pKi: < 5.00
[2]
  pKi: < 5.00
[3]
  E: 96%
[4]
  Ki: > 10000 nM
Adrenergic receptor beta
  Ki: > 10000 nM
[1]
  ED50: 505 nM
[7]
  Ki: > 10000 nM
D(1A) dopamine receptor
  pKi: < 5.00

## CCOc1cc(N)c(Cl)cc1C(=O)NC1CCN2CCCC12 (stereo in doubt; 1K) [listing 1 of 2 here]
[1]
  ED50: > 10000 nM

## COc1cc(N)c(Cl)cc1C(=O)NC1CCN(CCCOc2ccc(F)cc2)CC1OC (centres undefined) [CISAPRIDE]
[2]
  pKi: 7.52
[3]
  E: 105%
Adrenergic receptor beta
  Ki: > 10000 nM
[1]
  ED50: 54.7 nM
[7]
  Ki: > 10000 nM
D(1A) dopamine receptor
  pKi: 5.77

## NCCc1c[nH]c2ccc(O)cc12
[1]
  ED50: 16 nM

## CCOc1cc(N)c(Cl)cc1C(=O)NC1CCN2CCCC12 (stereo in doubt; 1K) [listing 2 of 2 here]
[5]
  pKi: 7.00

## O=C(NC1CCN2CCCC12)c1ccccc1 (centres undefined)
[5]
  pKi: < 6.70
[1]
  ED50: > 10000 nM

## COc1cc(N)c(Cl)cc1C(=O)NC1CCN2CCCC12 (stereo in doubt; 1J) [listing 2 of 2 here]
[5]
  pKi: 7.02

## COc1cc(N)c(Cl)cc1C(=O)NCC1CCN2CCCC12 (stereo in doubt; 1E) [listing 1 of 2 here]
[1]
  ED50: 280 nM

## COc1cc(N)c(Cl)cc1C(=O)NCC1CCN2CCCC12 (stereo in doubt; 1E) [listing 2 of 2 here]
[5]
  pKi: 6.56

## COc1cc(N)c(Cl)cc1C(=O)NC[C@H]1CCN2CCC[C@H]12
[5]
  pKi: 7.18
[1]
  ED50: 323 nM

## COc1cc(N)c(Cl)cc1C(=O)NC[C@@H]1CCN2CCC[C@@H]12 (relative stereo)
[6]
  Ki: > 10000 nM
[5]
  pKi: 6.82
D(2) dopamine receptor
  pKi: < 5.00
[2]
  pKi: < 5.00
[3]
  E: 93%
[4]
  Ki: > 10000 nM
Adrenergic receptor beta
  Ki: > 10000 nM
[1]
  ED50: 23 nM
[7]
  Ki: > 10000 nM
D(1A) dopamine receptor
  pKi: < 5.00

## CC(C)n1c(=O)n(C(=O)CC2CC3CCC(C2)N3C)c2ccccc21 (centres undefined)
[6]
  Ki: > 10000 nM
[8]
  pKi: < 5.00
D(2) dopamine receptor
  pKi: < 5.00
[2]
  pKi: < 5.00
[3]
  E: > 111%
[4]
  Ki: > 10000 nM
Adrenergic receptor beta
  Ki: > 10000 nM
[1]
  ED50: 40.2 nM
[7]
  Ki: > 10000 nM
D(1A) dopamine receptor
  pKi: < 5.00

## COc1cc(N)c(Cl)cc1C(=O)NCC1CCN2CCCC12 (stereo in doubt; 1A) [listing 1 of 2 here]
[5]
  pKi: 6.98

## CCOc1cc(N)c(Cl)cc1C(=O)NC1CCN2CCCC12 (stereo in doubt; 1G) [listing 2 of 2 here]
[1]
  ED50: 2270 nM

## CCOc1cc(N)c(Cl)cc1C(=O)NCC1CCN2CCCC12 (centres undefined)
[5]
  pKi: 7.60
[1]
  ED50: 1380 nM

## CCN(CC)CCNC(=O)c1cc(Cl)c(N)cc1OC [METOCLOPRAMIDE]
[5]
  pKi: 6.62
[1]
  ED50: 24100 nM

## COc1cc(N)c(Cl)cc1C(=O)NCC1CCN2CCCC12 (stereo in doubt; 1A) [listing 2 of 2 here]
[1]
  ED50: 64 nM
